# Assay outcomes: PubChem, several laboratories
# A selection: hits, their analogues and other compounds. The true share with any hit is near 9.4%.
# Beta cell apopt: beta cell apoptosis inhibition; 0.8% of 300,000 active; protection from apoptosis, % (no concentration beside the values); INS-1E cytokine-induced death, ATP luminescence, 48 h; percent of positive-control rescue, neutral wells zero; AID 435005;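 active = Every replicate reaches about 75%, or at least half do and their mean reaches it too, limit read from the data; inconclusive = At least half of replicates reach the limit but their mean does not; inactive = Under half of replicates reach the limit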;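 note: 0% = cytokine-treated negative control wells and 100% = positive control rescue; higher means more ATP so stronger rescue from cytokine killing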
# T cruzi repl: blocks replication of Trypanosoma cruzi. T. cruzi beta-gal in NIH3T3, luminescence, 90 h. inhibition, % (test concentration not listed). 1.4% of 300,000 active. AID 1885;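 active = mean inhibition across valid replicates above about 55%, limit read from the data; inconclusive = mean below that limit but half or more replicates reach it; inactive = mean below it, under half of replicates reach it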;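 note: signal also drops with host cell toxicity which is not excluded here; 0% = plate median of DMSO wells and 100% = zero luminescence signal; higher percent means less beta-gal luminescence so fewer parasites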
#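 System: mouse NIH/3T3 fibroblasts infected with β-gal-expressing T. cruzi Tulahuen C4 / Input: NIH/3T3 cells, 5,000 per well / Buffer or medium: Low-serum DMEM with 2% FBS / Probe or stimulus: 5000 reporter trypomastigotes per well / Schedule: ≥90 h infection period, 3 h prior cell attachment / Measured by: GalScreen luminescence, 60 min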
# CSC inhib: cancer stem cell inhibition | 1.1% of 300,000 active | cancer stem cell-like cells viability, luminescence | inhibition, % at 7.5 µM; in the data active = inhibition above about 75%; inconclusive = no clear call, values can overlap the other calls; tested in HMLE shEcad cells
# SKKanGAS inh: inhibitors of SKKanGAS S. pyogenes growth in kanamycin (SK-promoter or general growth effect); BacTiter-Glo, 6 h; inhibition, % at 7.5 µM; 1.3% of 300,000 active; AID 1662;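 active = mean replicate score, as percent of positive control median, at least 50; inconclusive = mean below 50 but one replicate at or above 50; inactive = mean and every replicate below 50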;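 note: strain carries kanamycin resistance gene driven by streptokinase promoter and grows in 40 µg/ml kanamycin; loss of luminescence reflects streptokinase promoter inhibition or plain growth inhibition; 0% = median of DMSO wells and 100% = positive control at its reference dose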
# Lmaj promast: Leishmania major promastigote growth inhibition | Leishmania major promastigotes, resazurin fluorescence viability | inhibition, % at 10 µM | 9% of 200,000 active | AID 1063; in the data active = inhibition above about 50%;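 note: promastigotes grown with compound for 44 hours at 28 °C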
# Mdm2-MdmX inh: disrupts the human Mdm2-MdmX interaction; SaOS-2 split-luciferase Mdm2/MdmX complementation, luminescence; 3% of 330,000 active; inhibition, % at 8 µM;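 active = inhibition of at least 50% at 8 µM in the primary screen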
# Target sequence (O15151 whole entry, looked up): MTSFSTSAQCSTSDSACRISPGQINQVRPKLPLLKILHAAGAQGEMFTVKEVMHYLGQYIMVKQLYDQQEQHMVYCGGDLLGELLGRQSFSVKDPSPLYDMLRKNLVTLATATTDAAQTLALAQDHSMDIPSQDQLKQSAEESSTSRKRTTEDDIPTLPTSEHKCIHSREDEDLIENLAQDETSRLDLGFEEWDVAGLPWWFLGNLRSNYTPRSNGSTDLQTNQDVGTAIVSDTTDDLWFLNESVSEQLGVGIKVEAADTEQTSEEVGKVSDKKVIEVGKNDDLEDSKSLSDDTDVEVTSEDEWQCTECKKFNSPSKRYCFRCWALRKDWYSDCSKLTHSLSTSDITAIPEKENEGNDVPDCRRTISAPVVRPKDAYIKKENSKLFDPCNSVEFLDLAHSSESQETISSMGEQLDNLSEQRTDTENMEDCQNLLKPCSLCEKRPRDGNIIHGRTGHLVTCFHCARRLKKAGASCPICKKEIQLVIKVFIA
# Target sequence (Q00987 whole entry, looked up): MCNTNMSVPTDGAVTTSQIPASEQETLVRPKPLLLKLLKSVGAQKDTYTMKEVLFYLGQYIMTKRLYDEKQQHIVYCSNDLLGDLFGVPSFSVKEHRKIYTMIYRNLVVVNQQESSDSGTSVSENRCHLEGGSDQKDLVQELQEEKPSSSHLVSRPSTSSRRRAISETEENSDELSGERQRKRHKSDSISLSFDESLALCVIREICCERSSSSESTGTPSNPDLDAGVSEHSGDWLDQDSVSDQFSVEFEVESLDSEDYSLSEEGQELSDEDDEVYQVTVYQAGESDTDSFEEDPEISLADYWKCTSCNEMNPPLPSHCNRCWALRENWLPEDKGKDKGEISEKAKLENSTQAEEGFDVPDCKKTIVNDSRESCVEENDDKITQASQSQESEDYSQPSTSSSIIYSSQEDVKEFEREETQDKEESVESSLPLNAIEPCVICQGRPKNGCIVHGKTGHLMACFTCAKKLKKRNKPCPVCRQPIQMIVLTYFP
# Active calls of the source: *; ? = inconclusive; . = no result given.
SMILES,Beta cell apopt,T cruzi repl,CSC inhib,SKKanGAS inh,Lmaj promast,Mdm2-MdmX inh
CCN1CCN(CC(O)COCc2cc(OC)c(OC)c(OC)c2)CC1 (stereo unspecified),3,0,-10,-1,-3,16
CCN1CCc2c(sc(NC(=O)c3ccc(S(=O)(=O)N4CCCCCC4)cc3)c2C(=O)NC)C1,.,25,38,1,.,16
O=C(Cc1ccccc1)NNC(=O)Nc1cccc(Cl)c1,-10,0,-5,12,-6,17
COC(=O)[C@]1(Cc2ccccc2)N[C@H](CN(C)C(=O)c2ccc(F)cc2)[C@@H]2C(=O)N(Cc3ccccc3)C(=O)[C@@H]21,-1,.,.,.,.,26
O=C(Nc1cccc(C(F)(F)F)c1)Oc1ccc(Cl)c2cccnc12,115*,69*,43,99*,.,.
CC(C(=O)NC1CCCc2ccccc21)N1C(=O)C2CCCCC2C1=O (stereo unspecified),0,.,-3,.,.,4
Cc1ccc(S(=O)(=O)N2CCC(C(=O)Nc3ccncc3)CC2)cc1,3,2,15,1,.,29
O=C1CN(C(=S)NC(=O)c2ccccc2[N+](=O)[O-])CCN1,4,-35,-13,-9,.,12
COC(CN(C)C(=O)c1cn(C)c2ccc(S(=O)(=O)N(C)C3CCCCC3)cc2c1=O)OC,-10,-1,-7,-1,.,-10
CN(C)CCCOc1ccc(C(C)(C)c2ccccc2)cc1,.,25,44,-1,100*,40
COc1ccc(N=C2SC(C(=O)N3CCN(c4ccc([N+](=O)[O-])cc4)CC3)CC(=O)N2C)cc1 (stereo unspecified),-1,17,-1,11,52*,26
COc1ccc(CCNC(=S)NCCc2c[nH]c3ccccc23)cc1,-3,0,4,-4,91*,8
Cc1cccc(C)c1NC(=S)N1CCC(N(C)CC2CCCO2)CC1 (stereo unspecified),-4,-11,.,-5,49,-7
O=C(NNC1CC(=O)N(c2cccc(Cl)c2)C1=O)c1cccs1 (stereo unspecified),-1,-20,-13,4,63*,21
COc1cc(OC)c(C(=O)O/N=C(\N)c2ccccn2)cc1OC,6,5,-9,-5,.,46
Cc1nnc2ccc(Oc3ccc(-c4ccccc4)cc3)nn12,92*,-106,-3,-3,5,15
Cc1nc2ccccn2c1C(=O)N/N=C/c1ccc([N+](=O)[O-])cc1,-5,-15,-4,-6,.,11
Cc1cc(N2CCN(C)CC2)nc2ccc(NC(=S)NCCCN3CCc4ccccc4C3)cc12,-11,49,29,-1,100*,43
COc1cc(NC(=O)c2ccco2)c(OC)cc1NC(=O)Nc1ccccc1Cl,5,1,-6,4,72*,2
CC(=O)NC(=S)Nc1ccc(S(=O)(=O)N(C)Cc2ccccc2)cc1,2,68*,6,5,11,6
O=[N+]([O-])c1cccc(/C=N/n2c(-c3cccnc3)n[nH]c2=S)c1,-2,-9,0,-3,55*,35
CCOC(=O)c1sc(N2C(=O)C(O)=C(C(=O)c3ccco3)C2c2cccc(Cl)c2)nc1C (stereo unspecified),2,-7,-6,63*,.,-8
Cc1c(NC(=O)c2cccs2)cccc1C(=O)O,-2,-6,9,-3,81*,-13
COc1ccc(Br)cc1C(=O)Nc1ccc(Cc2ccncc2)cc1,6,73*,46,-17,81*,11
CCCCC(C(=O)NC1CCCC1)N(C(=O)c1snc(C(N)=O)c1N)c1ccc(C)cc1 (stereo unspecified),8,12,.,5,.,9
SMILES,Beta cell apopt,T cruzi repl,CSC inhib,SKKanGAS inh,Lmaj promast,Mdm2-MdmX inh
COc1ccc(Cl)cc1S(=O)(=O)N1CCC(C(=O)NCc2ccccn2)CC1,.,3,-4,-3,.,-25
O=C(NC1CCCCC1)N1CCN(C2CCCCC2)CC1,-5,-9,-14,-1,68*,6
O=C(NC1CCCC1)C1CCN(C(=O)c2ccc(-c3ccccc3)cc2)CC1,-11,17,-38,2,-6,7
CCCCNc1c(-c2ccc(OC)c(Sc3ccc(OC)cc3)c2)nc2cnccn12,7,.,.,.,.,33
COc1cc(C)ccc1OCc1cc(C(=O)N2CCCCCCC2)no1,-4,0,-5,5,.,-28
Cc1ccc(S(=O)(=O)Oc2ccccc2/C=N/NC(=O)c2nn(C)cc2[N+](=O)[O-])cc1,0,8,-6,2,6,-2
COc1cc(SC#N)ccc1N=Cc1c(C)[nH]n(-c2ccc(C)cc2C)c1=O,8,-1,0,-8,56*,10
COCCn1c(SCC(=O)Nc2cc(C(C)(C)C)nn2-c2ccccc2)nc2ccccc2c1=O,3,7,3,1,54*,5
Cc1ccc(/C=N/NC(=O)c2ccc3c(c2)OCCO3)s1,8,-13,92*,17,.,16
CC(CNC(=O)c1ccc(OC2CCN(Cc3ccccn3)CC2)cc1)Oc1cccnc1 (stereo unspecified),100*,11,-8,-3,.,6
Cc1ccnc(SCCn2c(N3CC(C)CC(C)C3)nc3c2c(=O)n(C)c(=O)n3C)n1 (stereo unspecified),1,4,-23,-4,58*,-16
N#C/C(=C/c1ccc(Br)o1)C(N)=O,0,-7,0,-2,-5,23
CC(C)C(=O)N1CCC(c2nc(-c3ccc(S(=O)(=O)N4CCN(C)CC4)cc3)no2)CC1,-6,8,-21,5,-1,-15
COc1cccc(/C=N/NC(=O)c2cccc([N+](=O)[O-])c2)c1OS(=O)(=O)c1ccccc1,2,6,-17,-2,100*,6
CCCC(=O)Nc1ccc2c(c1)C(=O)NC2=O,-7,1,2,-4,-6,-12
N#Cc1ccc(CSc2ccc(S(=O)(=O)N3CCCC3)cn2)cc1,-2,.,-6,.,.,-26
CCCn1cc(CN2CCc3ccc(NC(=O)C4CCCO4)cc3C2)c(C)n1 (stereo unspecified),-1,19,-12,-4,.,28
O=C(N/N=C/c1ccc(-c2ccccc2[N+](=O)[O-])o1)c1cncc(Br)c1,-3,-7,1,-3,98*,-11
S=C(Nc1ccc(Br)cc1)N1CCN(C2CCCCC2)CC1,0,12,.,-8,88*,-18
O=C(Nc1nccs1)C1Cc2ccccc2CN1S(=O)(=O)c1ccc(F)cc1 (stereo unspecified),0,-2,-6,7,66*,-103
